From PMC8667933 (Journal of Enzyme Inhibition and Medicinal Chemistry, 2021)

Columns and labels:
ERRα = biological target: T1, ERRα (Homo sapiens, UniProt P11474); assay: ERRα functional assay: mammalian two-hybrid reporter gene assay; format: cell-based
T1 sequence (P11474 193-421 limits assumed): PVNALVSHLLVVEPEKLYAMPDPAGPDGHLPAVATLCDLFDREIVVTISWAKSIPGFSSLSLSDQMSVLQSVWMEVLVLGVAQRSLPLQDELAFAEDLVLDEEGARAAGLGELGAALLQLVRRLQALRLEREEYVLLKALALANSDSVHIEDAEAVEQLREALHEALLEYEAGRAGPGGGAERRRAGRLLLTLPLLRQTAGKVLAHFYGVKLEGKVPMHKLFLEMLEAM

ERRα LBD = biological target: T2, ERRα LBD (Homo sapiens, UniProt P11474); assay: TR-FRET co-activator assay; format: binding
T2 sequence (P11474 193-421 limits assumed): T1 sequence (P11474 193-421 limits assumed)

MCF-7 [1] = assay: CCK-8 cell viability assay, MCF-7; format: cell-based, human; settings: for suppression of cell proliferation: MCF-7, 10 μM, CCK-8
How it was run: (§1)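 Log-phase cells seeded in 96-well plates and incubated overnight, then exposed to test compound or vehicle. Viability runs: 1, 3 and 10 μM for 24 h and 48 h. IC50: a range of concentrations for 24 h. Proliferation read by CCK-8 per kit procedure. Mean ± SEM of n = 3; two-tailed unpaired t-test vs vehicle.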

MDA-MB-231 [2] = assay: CCK-8 cell viability assay, MDA-MB-231; format: cell-based, human; settings: for suppression of cell proliferation: MDA-MB-231, 10 μM, CCK-8
How it was run: as §1

HCC-1937 = assay: CCK-8 cell viability assay, HCC-1937; format: cell-based, human; settings: for suppression of cell proliferation: HCC-1937, 10 μM, CCK-8
How it was run: as §1

MCF-7 [3] = assay: Colony formation assay, MCF-7; format: cell-based, human; settings: MCF-7, high-dose 1 μM
How it was run: (§2)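 1 × 10^3 cells/well plated in 6-well plates and cultured overnight. Medium then replaced with vehicle or test compound at 0.3 or 1 μM. Exposure is 7 days per legend and 2 weeks (until colonies visible) per methods. Colonies washed with PBS, fixed in 4% paraformaldehyde, stained 30 min with 0.1% crystal violet, imaged and counted. n = 3, mean ± SEM, unpaired t-test.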

MDA-MB-231 [4] = assay: Colony formation assay, MDA-MB-231; format: cell-based, human
How it was run: as §2

[5] = test system: MCF-7 and MDA-MB-231 cells; assay: Transwell migration assay; format: cell-based, human; settings: 24 h
MCF-7 [6] = assay: Transwell invasion assay; format: cell-based, human; settings: MCF-7, high-dose (3 μM), 24 h
MDA-MB-231 [7] = assay: Transwell invasion assay; format: cell-based, human; settings: 24 h
[8] = test system: ERRα-regulated target genes (PGC-1α, PDK4, osteopontin, pS2); assay: Quantitative RT-PCR of ERRα-regulated target genes in MDA-MB-231 cells; format: cell-based, human; settings: high-dose 3 μM, 24 h
How it was run: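 MDA-MB-231 cells exposed 24 h to 0.1% DMSO or test compound at 1 or 3 μM. Total RNA isolated with Trizol, reverse-transcribed, and analysed by real-time PCR for PGC-1α, PDK4, osteopontin (SPP1) and pS2 (TFF1) mRNA. Mean ± SEM of n = 3; two-tailed unpaired t-test vs vehicle.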

[9] = test system: MDA-MB-231 xenograft tumour; assay: Breast cancer xenografts in nude mice; format: in vivo, BALB/c nude mice; settings: 30 mg/kg every other day, intraperitoneally, 30 days
How it was run: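 6-week-old BALB/c nude mice were implanted subcutaneously with 2 × 10^6 MDA-MB-231 cells each. Dosing began once tumours averaged >100 mm3: i.p. 30 mg/kg every other day for 30 days in 0.9% saline with 0.5% 2-phenylethanol and 1.5% Tween 80, vehicle-only controls. Tumours measured every 5 days, V = length × width² × 0.5; body weight every 10 days. n = 6, mean ± SEM, two-tailed unpaired t-test vs vehicle.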

[10] = test system: MDA-MB-231 cells with ERRα knock-down; assay: Viability of MDA-MB-231 cells after ERRα knock-down; format: cell-based, human; settings: siRNA (legend: shERRα vs shCtrl)
[11] = Body weight and overt toxicity in xenograft mice; format: in vivo, BALB/c nude mice; settings: 30 mg/kg every other day, intraperitoneally, vs control group

Structure (SMILES): O=[N+]([O-])c1ccc(S(=O)(=O)Nc2ccccc2Oc2ccccc2)cc1 [compound 8, 4-Nitro-N-(2-phenoxyphenyl)benzenesulfonamide]
- IC50 (ERRα): 1.76 µM

Structure (SMILES): O=[N+]([O-])c1ccc(S(=O)(=O)Nc2ccccc2Oc2ccc(Cl)cc2)cc1 [compound 9, N-(2–(4-chlorophenoxy)phenyl)-4-nitrobenzenesulfonamide]
- IC50 (ERRα): 2.02 µM

Structure (SMILES): Cc1ccc(Oc2ccccc2NS(=O)(=O)c2ccc([N+](=O)[O-])cc2)cc1 [compound 10, 4-Nitro-N-(2-(p-tolyloxy)phenyl)benzenesulfonamide]
- IC50 (ERRα): 1.23 µM
- inhibiting activity relative to compound 14 (ERRα; ratio of IC50 values, compound 10 vs compound 14): 1.5 times

Structure (SMILES): COc1ccc(Oc2ccccc2NS(=O)(=O)c2ccc([N+](=O)[O-])cc2)cc1 [compound 11, N-(2–(4-methoxyphenoxy)phenyl)-4-nitrobenzenesulfonamide]
- IC50 (ERRα): 0.8 µM
- fold more active than compound 10 (ERRα; ratio of IC50 values, compound 11 vs compound 10): 1.5 fold
- IC50 (ERRα LBD): 0.681 µM
- IC50 (MCF-7 [1]; Homo sapiens, MCF7, 24 h, read-out: IC50, cell proliferation): 15.4 µM
- suppression of cell proliferation (MCF-7 [1]; 24 h): 23.5%
- suppression of cell proliferation (MCF-7 [1]; 48 h): 37.4%
- IC50 (MDA-MB-231 [2]; Homo sapiens, MDA-MB-231, 24 h, read-out: IC50, cell proliferation): 9.15 µM
- suppression of cell proliferation (MDA-MB-231 [2]; 24 h): 38.9%
- suppression of cell proliferation (MDA-MB-231 [2]; 48 h): 44.3%
- suppression of cell proliferation (HCC-1937; 24 h): 31.0%
- suppression of cell proliferation (HCC-1937; 48 h): 38.0%
- IC50 (HCC-1937; Homo sapiens, HCC1937, 24 h, read-out: IC50, cell proliferation): 14.7 µM
- reduction of the number of colonies (MCF-7 [3]): 47.5%
- reduction of the number of colonies (MDA-MB-231 [4]; MDA-MB-231, high-dose 1 μM): 70.3%
- number of colonies (MDA-MB-231 [4]; MDA-MB-231, low-dose 0.3 μM): decreased significantly
- inhibition of breast cancer cells migration ([5]; 1 μM): moderate inhibition
- inhibition of breast cancer cells migration ([5]; high-dose 3 μM): much more potently inhibitory effect
- reduction in cell invasion (MCF-7 [6]): 31.5%
- effect on cell invasion (MDA-MB-231 [7]; MB-231 cells, low-dose (1 μM)): weak effect
- reduction in cell invasion (MDA-MB-231 [7]; MDA-MB-231, high-dose (3 μM)): 50.9%
- PGC-1α, PDK4, osteopontin and pS2 mRNA expression [8]: notably reduced
- tumour growth inhibition ([9]; MDA-MB-231 xenograft): 23.58%
- tumour volume at the end of the experiment ([9]; control 1508 mm^3): 1152 mm^3
- effect of ERRα knock-down on compound-induced anti-proliferation [10]: knock-down of ERRα reduced compound 11 induced anti-proliferation
- influence on weight of mice and overt toxicity [11]: no notably compound-related influences on the weight of mice or any other symptoms of overt toxicity

Structure (SMILES): COc1ccc(Oc2ccccc2NS(=O)(=O)c2ccc(N)cc2)cc1 [compound 12, 4-Amino-N-(2–(4-methoxyphenoxy)phenyl)benzenesulfonamide]
- IC50 (ERRα): > 10 µM
- IC50, inhibition of ERRα transcriptional activity (ERRα; reporter gene assay, HEK 293 T cells, 48 h): inactive

Structure (SMILES): Nc1ccc(S(=O)(=O)Nc2ccccc2Oc2ccc(Cl)cc2)cc1 [compound 13, 4-Amino-N-(2–(4-chlorophenoxy)phenyl)benzenesulfonamide]
- IC50 (ERRα): 1.61 µM

Structure (SMILES): Cc1ccc(Oc2ccccc2NS(=O)(=O)c2ccc(N)cc2)cc1 [compound 14, 4-Amino-N-(2-(p-tolyloxy)phenyl)benzenesulfonamide]
- IC50 (ERRα): 1.88 µM
